Source: PubChem BioAssay (Johns Hopkins Ion Channel Center)
Shown are actives, neighbours in structure and some others; about 3.5% of the full set was active somewhere.
MrgX1 antag – antagonists of human MrgX1 receptor. Q96LB2. AID 588676. B-score at 10 µM. actives 1.3% (n = 310,000). MRGX1-HEK293 calcium flux, Fluo-4, BAM8-22 antagonism; stronger effect = lower value;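 active = calcium-response B-score plate-corrected more than 3 library SD below zero, starting fluorescence within 5 deviations, no agonist response on first addition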;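 note: peak minus trough fluorescence over baseline after final BAM8-22 challenge near maximal dose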
Target sequence (Q96LB2 whole entry, looked up): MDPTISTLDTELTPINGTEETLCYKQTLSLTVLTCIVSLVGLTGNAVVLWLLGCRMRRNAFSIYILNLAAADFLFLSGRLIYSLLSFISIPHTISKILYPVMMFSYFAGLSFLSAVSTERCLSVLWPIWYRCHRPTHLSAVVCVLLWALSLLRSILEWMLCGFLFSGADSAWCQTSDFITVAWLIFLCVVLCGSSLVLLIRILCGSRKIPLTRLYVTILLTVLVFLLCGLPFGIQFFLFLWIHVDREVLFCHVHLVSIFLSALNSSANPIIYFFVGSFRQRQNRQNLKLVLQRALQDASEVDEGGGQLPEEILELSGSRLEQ
MrgX1 allo act – human MrgX1 positive allosteric modulation, primary screen; actives 0.63% (n = 310,000); MrgX1-HEK293, Fluo-4 calcium flux, FDSS; stronger effect = higher value; B-score at 10 µM;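 active = plate-corrected calcium response at least 3 library SD above typical, normal starting fluorescence, not activating the receptor alone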;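 note: compound read alongside a low EC10 to EC30 dose of BAM8-22 agonist; peak minus trough fluorescence over baseline measured at the second addition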
MrgX1 ag – agonists of human MrgX1 receptor; Q96LB2; MrgX1-HEK293 cells, Fluo-4 calcium fluorescence, agonist mode; stronger effect = higher value; B-score at 10 µM; actives 0.44% (n = 310,000);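 active = calcium response B-score plate-corrected fluorescence ratio at least 3 library SD, with starting fluorescence B-score inside 5 SD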
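Material: HEK293 cells stably expressing human MrgX1 receptor | Quantity: 15,000 cells per well | Times: Cells plated overnight, dye loaded 0.5 h 37 °C, 0.5 h room temperature | Measured by: Kinetic Fluo-4 NW fluorescence of intracellular calcium | Control set: Positive and negative controls per plate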
RGS4 block – human RGS4 inhibition; HEK293 M3R/RGS4 inducible, Fluo-4 calcium flux; stronger effect = higher value; triggered by carbachol at its EC20; B-score at 10 µM; actives 0.45% (n = 310,000); AID 463165;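 active = B-score, a plate-corrected calcium signal, over three deviations above library mean, with baseline fluorescence within five deviations of library mean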;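 note: RGS4 expression induced by doxycycline in cells with stable M3 receptor; B-score is computed from the integrated fluorescence ratio over baseline after carbachol; higher B-score means a larger calcium signal and so more RGS4 inhibition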
RGS4 pot – potentiators or activators of RGS4; B-score at 10 µM; AID 463111; actives 0.92% (n = 310,000); HEK293 M3R/inducible RGS4, carbachol calcium flux Fluo4; stronger effect = lower value;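 active = B-score of the integrated calcium signal more than 4 SD below the library mean, with starting fluorescence not abnormally high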;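 note: negative B-score means reduced calcium response which marks RGS4 activation or potentiation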
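Reagent: ECmax carbachol challenge; Test system: M3R-expressing HEK293 line, RGS4 induced by doxycycline; Schedule: overnight RGS4 induction, 30 min dye load 37 °C, 20 min compound RT; Detection: calcium dye Fluo4 fluorescence; Read-out: Agonist-evoked peak-minus-minimum fluorescence over baseline, integrated ratio, B score.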
An asterisk follows results filed as active; i = inactive; . = no result given.

SMILES | MrgX1 antag | MrgX1 allo act | MrgX1 ag | RGS4 block | RGS4 pot
O=C(O)CC/C(=N\Nc1ccc([N+](=O)[O-])cc1)c1ccccc1 | -5.89* | i | i | i | i
O=C(Cn1c(-c2ccccc2)c[n+]2ccsc12)c1ccc(Br)cc1 | i | i | i | i | -8.13*
O=C(Nc1nnc(-c2ccccn2)o1)c1cccc(Cl)c1 | i | i | i | i | i
CCCC(=O)Nc1ccc(S(=O)(=O)Nc2cc(OC)ncn2)cc1 | . | . | . | i | i
Cc1sc2ncnc(SCC(=O)N3CCCC(C(N)=O)C3)c2c1C (stereo not given) | i | i | i | i | i
CCCN1C(=O)/C(=C/c2c(N3CCNC(=O)C3CC(=O)OCC)nc3c(C)cccn3c2=O)SC1=S (stereo not given) | i | i | i | i | i
Cc1ccc(N2C(=O)C3NN=C(C(=O)OCc4ccccc4)C3C2=O)cc1 (stereo not given) | i | i | i | i | i
CC(C)Oc1ccc(C(=O)NC2(C(F)(F)F)NC(=O)N(CCCc3ccccc3)C2=O)cc1 (stereo not given) | i | i | i | i | -7.11*
O=C(Cn1nnc(-c2ccccc2Cl)n1)NCc1ccc2c(c1)OCO2 | i | i | i | i | i
O=C(COC(=O)C12CC3CC(CC(O)(C3)C1)C2)Nc1ccccc1OC(F)F | i | i | i | i | i
O=c1oc2ccccc2cc1-c1nc2c(s1)CCc1ccccc1-2 | -6.78* | i | i | i | i
CCCCn1c(-c2cccc3ccccc23)nc2cc3[nH]c(=O)c(C(C)C)nc3cc21 | i | i | i | i | i
NC(=O)[C@H]1CC2(CC(c3cccc(NC(=O)COc4ccc(Cl)cc4)c3)=NO2)CN1C(=O)C(c1ccccc1)c1ccccc1 (stereo not given in full) | i | i | i | i | i
COc1ccc(C(=O)NNC(=S)NC(=O)c2ccc(Br)o2)cc1OC | i | i | 52.7* | i | i
CCC(=O)O[C@]1(C(=O)SCF)[C@H](C)C[C@H]2[C@@H]3C[C@H](F)C4=CC(=O)C=C[C@]4(C)[C@@]3(F)[C@@H](O)C[C@@]21C | -6.21* | i | i | i | i
COc1ccc(C)cc1NC(=O)CSc1nc(=O)n(CCCN2CCOCC2)c2c1CCCC2 | i | i | i | i | i
Cc1ccc(/C=C2/Sc3ccccc3N(CC(=O)NCC3CCCO3)C2=O)cc1 (stereo not given) | i | i | i | i | -7.44*
Cc1ccc(OCC(=O)NNC(=S)NC(=O)c2cccs2)c(C)c1 | i | i | 34.7* | i | -8.96*
COc1ccc(-c2csc(Nc3ccccc3)n2)cc1 | i | i | i | i | i
CCCSc1nnc(NC(=O)c2sc3nc(-c4cccs4)ccc3c2N)s1 | i | i | 38.2* | i | i
CC(Oc1ccc(Br)cc1)C(=O)NC1CCN(Cc2ccccc2)CC1 (stereo not given) | i | i | i | i | -7.57*
CSc1ncccc1C(=O)Nc1ccc(S(=O)(=O)NC2=NCCCCC2)cc1 | -4.61* | i | i | i | i
C/C(=N\NC(=O)COc1ccc(C)cc1[N+](=O)[O-])c1cccs1 | -6.52* | i | i | i | i
O=c1c2c3c(sc2ncn1/N=C/c1ccc([N+](=O)[O-])o1)CCCC3 | i | i | i | 5.24* | i
CCN(CC)S(=O)(=O)c1ccc(-c2nnc(SCC(=O)Nc3cc(OC)cc(OC)c3)o2)cc1 | -4.61* | i | i | i | i
SMILES | MrgX1 antag | MrgX1 allo act | MrgX1 ag | RGS4 block | RGS4 pot
CCOC(=O)c1c(NC(C)=O)sc2c(OCC(O)CN(CC)CC)c(Br)ccc12 (stereo not given) | i | i | i | i | -7.56*
COc1ccc(-c2noc3c2-c2nc(-c4ccc(C)cc4)sc2CC3)cc1 | -4.64* | i | i | i | i
OC1(C#CCN2CCCC2)c2ccccc2-c2ccccc21 | i | i | i | i | -6.99*
COCCCN1C(=O)c2[nH]nc(-c3ccccc3O)c2C1c1cccc(Cl)c1 (stereo not given) | i | i | i | i | i
Cc1cc(C(=O)Nc2c(C)nn(Cc3ccc(F)cc3)c2C)on1 | -4.88* | i | i | i | i
O=C(/C=C/c1ccccc1)c1ccc2c(c1)OCCCCO2 | i | 16.1* | i | i | i
